≈ marks a conversion by molar mass, not a printed value.
Key:
[1] = system: Enterococcus faecium; assay: Antimicrobial activity against Enterococcus faecium by broth microdilution/CLSI method; assay type: functional
[2] = system: Staphylococcus aureus; assay: Antimicrobial activity against Staphylococcus aureus ARC516 by broth microdilution/CLSI method; assay type: functional
[3] = system: Streptococcus pyogenes; assay: Antimicrobial activity against Streptococcus pyogenes by broth microdilution/CLSI method; assay type: functional
[4] = Percentage unbound in mouse plasma; assay type: ADME, cell-free
[5] = Clearance in CD1 mouse at 10 mg/kg, iv; assay type: ADME, organism-based; parameters: dose 10 mg/kg, route intravenous; conditions: in vivo
[6] = system: Staphylococcus aureus; assay: Antibacterial activity against methicillin-sensitive Staphylococcus aureus ARC516 infected in ip dosed neutropenic CD1 mouse thigh model assessed as decrease in bacterial viable counts after 24 hrs; assay type: functional, organism-based; conditions: Thigh muscle
[7] = biological target: Cytochrome P450 3A4 (Homo sapiens, UniProt P08684); assay: Inhibition of human CYP3A4 at 50 uM; assay type: ADME
Chain of Cytochrome P450 3A4 (P08684 whole entry): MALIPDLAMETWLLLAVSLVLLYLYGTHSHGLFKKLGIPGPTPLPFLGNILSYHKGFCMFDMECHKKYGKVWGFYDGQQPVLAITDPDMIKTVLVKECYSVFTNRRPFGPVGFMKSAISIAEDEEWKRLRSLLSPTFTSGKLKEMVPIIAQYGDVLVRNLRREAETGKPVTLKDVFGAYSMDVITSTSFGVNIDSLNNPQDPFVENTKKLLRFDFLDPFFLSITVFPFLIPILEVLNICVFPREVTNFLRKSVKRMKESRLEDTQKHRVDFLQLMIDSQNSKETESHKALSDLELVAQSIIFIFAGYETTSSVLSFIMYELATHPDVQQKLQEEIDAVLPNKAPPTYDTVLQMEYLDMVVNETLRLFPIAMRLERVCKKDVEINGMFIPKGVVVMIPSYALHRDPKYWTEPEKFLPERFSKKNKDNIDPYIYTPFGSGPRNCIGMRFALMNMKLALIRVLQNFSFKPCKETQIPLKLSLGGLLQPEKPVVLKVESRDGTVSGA

[8] = system: Staphylococcus aureus; assay: Antibacterial activity against methicillin-sensitive Staphylococcus aureus ARC516 infected in neutropenic CD1 mouse thigh model assessed as decrease in bacterial viable counts at 30 mg/kg, ip q24; assay type: functional; conditions: route intraperitoneal
[9] = system: Staphylococcus aureus; assay: Antimicrobial activity against Staphylococcus aureus ARC1692 by broth microdilution/CLSI method; assay type: functional
[10] = system: Staphylococcus aureus; assay: Antimicrobial activity against 2 times drug resistance selected Staphylococcus aureus ARC516-1F by broth microdilution/CLSI method; assay type: functional
[11] = Ratio of MIC for methicillin, quinolone-resistant Staphylococcus aureus to fraction unbound in human plasma; assay type: ADME
[12] = system: Staphylococcus aureus; assay: Antimicrobial activity against 2 times drug resistance selected Staphylococcus aureus ARC2381-2F by broth microdilution/CLSI method; assay type: functional
[13] = Bioavailability in CD1 mouse at 10 mg/kg, […]; assay type: ADME, organism-based; conditions: in vivo
[14] = biological target: DNA gyrase subunit B (Staphylococcus aureus, UniProt P0A0K8); assay: Inhibition of ATPase activity of Staphylococcus aureus GyrB
Chain of DNA gyrase subunit B (P0A0K8 whole entry): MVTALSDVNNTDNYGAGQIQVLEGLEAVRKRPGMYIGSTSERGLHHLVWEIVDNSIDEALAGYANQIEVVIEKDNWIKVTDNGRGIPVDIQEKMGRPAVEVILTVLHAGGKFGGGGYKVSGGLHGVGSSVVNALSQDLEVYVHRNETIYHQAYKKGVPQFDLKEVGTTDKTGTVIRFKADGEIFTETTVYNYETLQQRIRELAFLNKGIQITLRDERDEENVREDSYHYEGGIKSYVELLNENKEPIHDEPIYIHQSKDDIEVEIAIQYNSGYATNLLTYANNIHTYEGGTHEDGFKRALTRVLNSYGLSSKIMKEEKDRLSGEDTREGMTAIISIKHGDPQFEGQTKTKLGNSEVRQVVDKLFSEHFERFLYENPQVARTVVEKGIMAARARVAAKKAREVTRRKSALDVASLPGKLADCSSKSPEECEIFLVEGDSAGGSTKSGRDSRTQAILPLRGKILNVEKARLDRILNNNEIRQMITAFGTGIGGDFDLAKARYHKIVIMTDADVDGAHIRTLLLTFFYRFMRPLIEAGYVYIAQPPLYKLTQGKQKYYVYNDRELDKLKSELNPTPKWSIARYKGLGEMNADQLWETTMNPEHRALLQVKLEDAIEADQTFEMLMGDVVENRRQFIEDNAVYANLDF
In short: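 IC50 was determined against S. aureus GyrB in the routine screening assay. The enzyme concentration limits resolution below 10 nM.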

[15] = system: Staphylococcus aureus; assay: Ratio of MIC for 2 times drug resistance selected Staphylococcus aureus ARC1692-1F to MIC for Staphylococcus aureus ARC1692; assay type: functional
[16] = system: Staphylococcus aureus; assay: Antibacterial activity against methicillin-sensitive Staphylococcus aureus ARC516 infected in ip dosed neutropenic CD1 mouse thigh model assessed as decrease in bacterial viable counts treated for q24; assay type: functional; conditions: ARC516, Thigh muscle
[17] = biological target: T1, Cytochrome P450 1A2 (Homo sapiens, UniProt P05177); assay: Inhibition of human CYP1A2 at 50 uM; assay type: ADME
T1 sequence (P05177 whole entry): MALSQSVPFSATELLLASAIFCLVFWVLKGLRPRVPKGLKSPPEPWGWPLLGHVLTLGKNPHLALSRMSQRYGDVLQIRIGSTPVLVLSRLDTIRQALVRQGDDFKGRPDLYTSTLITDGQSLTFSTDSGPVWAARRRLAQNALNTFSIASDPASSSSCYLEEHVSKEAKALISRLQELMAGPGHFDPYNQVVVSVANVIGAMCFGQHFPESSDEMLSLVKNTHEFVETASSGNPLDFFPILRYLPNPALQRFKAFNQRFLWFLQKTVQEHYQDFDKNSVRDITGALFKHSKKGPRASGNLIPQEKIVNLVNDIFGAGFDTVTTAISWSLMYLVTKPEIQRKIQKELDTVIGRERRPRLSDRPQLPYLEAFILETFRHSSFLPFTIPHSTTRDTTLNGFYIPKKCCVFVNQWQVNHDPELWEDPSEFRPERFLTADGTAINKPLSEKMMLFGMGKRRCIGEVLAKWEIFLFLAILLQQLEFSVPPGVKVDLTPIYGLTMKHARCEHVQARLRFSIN

[18] = system: Staphylococcus aureus; assay: Antimicrobial activity against methicillin-resistant Staphylococcus aureus by broth microdilution/CLSI method; assay type: functional
[19] = system: Haemophilus influenzae; assay: Antimicrobial activity against amoxicillin-resistant Haemophilus influenzae by broth microdilution/CLSI method; assay type: functional
[20] = system: Staphylococcus aureus; assay: Antimicrobial activity against Staphylococcus aureus ARC2398 by broth microdilution/CLSI method; assay type: functional
[21] = system: Enterococcus faecalis; assay: Antimicrobial activity against Enterococcus faecalis by broth microdilution/CLSI method; assay type: functional
[22] = system: Staphylococcus aureus; assay: Ratio of MIC for 2 times drug resistance selected Staphylococcus aureus ARC2381-2F to MIC for Staphylococcus aureus ARC2381; assay type: functional
[23] = AUC in methicillin-sensitive Staphylococcus aureus ARC516 infected in neutropenic CD1 mouse thigh model at 30 mg/kg, ip q24; assay type: ADME, organism-based; parameters: dose 30 mg/kg, route intraperitoneal; conditions: in vivo
[24] = Bioavailability in dog at 10 mg/kg, iv; assay type: ADME, organism-based, Canis lupus familiaris; conditions: plasma
[25] = system: Staphylococcus aureus; assay: Ratio of MIC for 2 times drug resistance selected Staphylococcus aureus ARC2398-1F to MIC for Staphylococcus aureus ARC2398; assay type: functional
[26] = Clearance in TR-negative Wistar rat at 10 mg/kg, iv; assay type: ADME, organism-based; parameters: dose 10 mg/kg, route intravenous; conditions: in vivo
[27] = system: Staphylococcus aureus; assay: Ratio of MIC for 2 times drug resistance selected Staphylococcus aureus ARC2398-2F to MIC for Staphylococcus aureus ARC2398; assay type: functional
[28] = system: Staphylococcus aureus; assay: Antimicrobial activity against 2 times drug resistance selected Staphylococcus aureus ARC1692-1F by broth microdilution/CLSI method; assay type: functional
[29] = system: Haemophilus influenzae; assay: Antimicrobial activity against Haemophilus influenzae by broth microdilution/CLSI method; assay type: functional; conditions: Haemophilus influenzae; read-out: MIC
[30] = system: Staphylococcus aureus; assay: Ratio of MIC for 2 times drug resistance selected Staphylococcus aureus ARC516-2F to MIC for Staphylococcus aureus ARC516; assay type: functional
[31] = biological target: Cytochrome P450 2D6 (Homo sapiens, UniProt P10635); assay: Inhibition of human CYP2D6 at 50 uM; assay type: ADME
Chain of Cytochrome P450 2D6 (P10635 whole entry): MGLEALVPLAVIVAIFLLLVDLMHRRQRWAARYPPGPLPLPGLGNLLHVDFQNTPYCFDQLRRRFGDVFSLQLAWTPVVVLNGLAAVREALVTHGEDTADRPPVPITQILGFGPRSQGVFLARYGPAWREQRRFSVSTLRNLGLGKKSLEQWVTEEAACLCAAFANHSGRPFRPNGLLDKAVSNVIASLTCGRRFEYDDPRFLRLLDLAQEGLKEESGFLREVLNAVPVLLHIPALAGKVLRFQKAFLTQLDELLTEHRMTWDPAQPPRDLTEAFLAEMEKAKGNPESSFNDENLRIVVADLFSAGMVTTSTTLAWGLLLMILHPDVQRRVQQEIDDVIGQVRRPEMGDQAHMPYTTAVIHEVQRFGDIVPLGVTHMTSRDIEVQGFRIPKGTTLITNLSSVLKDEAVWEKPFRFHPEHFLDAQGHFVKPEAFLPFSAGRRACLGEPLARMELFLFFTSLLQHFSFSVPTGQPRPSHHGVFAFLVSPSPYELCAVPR

[32] = system: Staphylococcus aureus; assay: Antimicrobial activity against 2 times drug resistance selected Staphylococcus aureus ARC2398-1F by broth microdilution/CLSI method; assay type: functional
[33] = biological target: ATP-binding cassette sub-family C member 2 (Homo sapiens, UniProt Q92887); assay: Stimulation of ATPase activity of human MRP2 assessed as inorganic phosphate
Chain of ATP-binding cassette sub-family C member 2 (Q92887 whole entry): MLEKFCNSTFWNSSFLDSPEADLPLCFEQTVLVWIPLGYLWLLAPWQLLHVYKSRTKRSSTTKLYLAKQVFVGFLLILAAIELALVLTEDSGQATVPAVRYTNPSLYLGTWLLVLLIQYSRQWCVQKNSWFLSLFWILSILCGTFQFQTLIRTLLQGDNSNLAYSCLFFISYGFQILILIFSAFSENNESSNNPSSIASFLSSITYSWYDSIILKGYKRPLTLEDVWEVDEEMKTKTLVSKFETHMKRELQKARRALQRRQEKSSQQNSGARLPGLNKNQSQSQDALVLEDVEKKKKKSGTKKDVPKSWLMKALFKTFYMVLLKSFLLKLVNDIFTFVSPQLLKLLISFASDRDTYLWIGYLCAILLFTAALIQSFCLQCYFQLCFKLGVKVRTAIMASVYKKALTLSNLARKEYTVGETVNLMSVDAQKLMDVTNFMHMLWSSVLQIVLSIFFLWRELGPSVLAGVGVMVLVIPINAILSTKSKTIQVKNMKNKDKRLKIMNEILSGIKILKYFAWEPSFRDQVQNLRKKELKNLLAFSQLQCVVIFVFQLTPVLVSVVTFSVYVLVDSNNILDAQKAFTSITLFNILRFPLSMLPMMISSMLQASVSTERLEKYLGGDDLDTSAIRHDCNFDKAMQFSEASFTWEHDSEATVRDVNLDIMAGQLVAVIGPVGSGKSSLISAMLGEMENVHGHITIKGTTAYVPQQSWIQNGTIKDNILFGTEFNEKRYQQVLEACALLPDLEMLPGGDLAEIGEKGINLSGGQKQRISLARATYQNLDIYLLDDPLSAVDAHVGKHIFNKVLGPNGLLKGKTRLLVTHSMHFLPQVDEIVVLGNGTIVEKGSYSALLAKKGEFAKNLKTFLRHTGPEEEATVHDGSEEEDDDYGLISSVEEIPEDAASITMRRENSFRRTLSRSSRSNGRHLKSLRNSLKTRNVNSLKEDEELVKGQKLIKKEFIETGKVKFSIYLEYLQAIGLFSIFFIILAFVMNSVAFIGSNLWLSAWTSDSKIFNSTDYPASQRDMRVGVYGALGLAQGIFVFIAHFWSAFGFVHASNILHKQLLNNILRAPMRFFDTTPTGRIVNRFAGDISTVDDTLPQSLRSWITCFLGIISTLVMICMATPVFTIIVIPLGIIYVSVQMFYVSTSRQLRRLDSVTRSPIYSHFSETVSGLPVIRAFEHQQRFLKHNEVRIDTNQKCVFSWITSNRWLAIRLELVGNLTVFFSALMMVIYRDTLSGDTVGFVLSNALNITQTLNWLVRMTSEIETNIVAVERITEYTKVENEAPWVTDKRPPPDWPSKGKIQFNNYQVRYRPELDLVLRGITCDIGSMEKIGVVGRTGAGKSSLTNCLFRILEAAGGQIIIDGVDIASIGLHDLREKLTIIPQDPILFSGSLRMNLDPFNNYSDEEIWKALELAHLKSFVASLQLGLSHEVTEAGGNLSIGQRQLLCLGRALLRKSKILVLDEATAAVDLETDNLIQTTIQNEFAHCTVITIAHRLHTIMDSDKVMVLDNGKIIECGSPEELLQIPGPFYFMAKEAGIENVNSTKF

[34] = system: Streptococcus pneumoniae; assay: Antibacterial activity against Streptococcus pneumoniae by broth microdilution/CLSI method; assay type: functional; conditions: Streptococcus pneumoniae; read-out: MIC
[35] = system: Staphylococcus aureus; assay: Ratio of MIC for 2 times drug resistance selected Staphylococcus aureus ARC2381-3F to MIC for Staphylococcus aureus ARC2381; assay type: functional
[36] = Percentage unbound in human plasma; assay type: ADME, cell-free

SMILES: COC[C@H](C)NC(=O)c1nc(N2CC[C@@H](NC(=O)c3[nH]c(C)c(Cl)c3Cl)[C@@H](OC)C2)sc1C(=O)O [AZD-5099]
- MIC90 [1]: 0.06 µg/mL (≈ 0.109 µM)
- MIC [2]: 0.016 µg/mL (≈ 0.0292 µM)
- MIC [3]: 0.014 µg/mL (≈ 0.0255 µM)
- fraction unbound [4]: 0.047
- clearance [5]: 10 mL/min/kg
- inhibition [6]: Dose-dependent effect
- inhibition (INH) [7]: Not Active
- deltalog10CFU [8]: 1.51
- MIC [9]: 0.06 µg/mL (≈ 0.109 µM)
- MIC [10]: 0.25 µg/mL (≈ 0.456 µM)
- Ratio [11]: 2.3
- MIC [12]: 0.13 µg/mL (≈ 0.237 µM)
- bioavailability [13]: 100%
- IC50 [14]: < 0.01 µM
- Ratio [15]: 8
- MIC [16]: 0.03 µg/mL (≈ 0.0547 µM)
- inhibition (INH) [17]: Not Active
- MIC90 [18]: 0.06 µg/mL (≈ 0.109 µM)
- MIC90 [19]: 0.25 µg/mL (≈ 0.456 µM)
- MIC [20]: 0.03 µg/mL (≈ 0.0547 µM)
- MIC90 [21]: 0.015 µg/mL (≈ 0.0273 µM)
- Ratio [22]: 8
- AUC [23]: 116 µg·h/mL
- bioavailability [24]: 96%
- Ratio [25]: 16
- clearance [26]: 2.1 mL/min/kg
- Ratio [27]: 16
- MIC [28]: 0.5 µg/mL (≈ 0.912 µM)
- MIC [29]: 0.13 µg/mL (≈ 0.237 µM)
- Ratio [30]: 16
- inhibition (INH) [31]: Not Active
- MIC [32]: 0.5 µg/mL (≈ 0.912 µM)
- EC50 [33]: > 200 µM
- MIC [34]: 0.016 µg/mL (≈ 0.0292 µM)
- Ratio [35]: 8
- fraction unbound [36]: 0.025

— ChEMBL document CHEMBL3352173, “Optimization of pyrrolamide topoisomerase II inhibitors toward identification of an antibacterial clinical candidate (AZD5099)” (J Med Chem, 2014)
